This test deals with Cavia porcellus. The experiment in a line: In vivo antagonistic activity against leukotriene D4 (LTD4) in guinea pig lung. In kind it is functional. Conditions: read-out: ID50 (the source's name). In short, it runs like this:
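Drug in propylene glycol given iv 10 min before LTD4 400 ng/kg iv; controls received solvent. Lung overflow volume read at 5 min; ID50 by inverse prediction, common-slope parallel line assay, 3-fold doses, 2–6 animals/dose.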

`CCCc1c(NC(=O)C(=O)OCC)cccc1OCC(O)COc1ccc(C(C)=O)c(O)c1CCC` (stereo not given): the ED50 worked out at 2.6 mg/kg.

On to `CCCc1c(OCC(O)COc2cccc(NC(=O)C(=O)OCC(C)(C)C)c2C#N)ccc(C(C)=O)c1O` (stereo not given), for which the ED50 stood at 0.461 mg/kg. In the case of `CCCc1c(OCCCOc2cccc(NC(=O)C(=O)OCC)c2)ccc(C(C)=O)c1O` it was 1.09 mg/kg. Turning to `CCCc1c(OCC(O)COc2cccc(NC(=O)CC(=O)OCC)c2C#N)ccc(C(C)=O)c1O` (stereo not given), the ED50 was 0.64 mg/kg. For `CCCc1c(OCCCOc2cccc(NC(=O)C(=O)OCC)c2C#N)ccc(C(C)=O)c1O`, the ED50 came out at 0.342 mg/kg.

As to `CCCc1c(OCCCOc2cccc(NC(=O)CCC(=O)OCC)c2C#N)ccc(C(C)=O)c1O`, the ED50 was found to be 1.77 mg/kg. Under `CCCc1c(OCC(O)COc2cccc(NC(=O)C(=O)OCC)c2C#N)ccc(C(C)=O)c1O` (stereo not given) stands 0.113 mg/kg. Under `CCCc1c(OCC(O)COc2cccc(NC(=O)C(=O)O)c2C#N)ccc(C(C)=O)c1O` (stereo not given) stands 1.8 mg/kg; under `CCCc1c(OCCCOc2cccc(NC(=O)CCC(=O)OCC)c2)ccc(C(C)=O)c1O`, 1.28 mg/kg; under `CCCc1c(OCC(O)COc2ccc3c(=O)cc(C(=O)[O-])oc3c2CCC)ccc(C(C)=O)c1O.[Na+]` (stereo not given) [FPL-55712 SODIUM SALT], 0.153 mg/kg.

Values taken from ChEMBL document CHEMBL1123298, “Novel 1,3-bis(aryloxy)propanes as leukotriene D4 antagonists” (1986).
